PRMT1 inh: PRMT1 (human) inhibition, primary screen | inhibition, % at 2.79 µM | 1.3% of 370,000 active | Q99873 | recombinant PRMT1, activity-based probe fluorescence polarization;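 active = inhibition above about 21% made by adding two undisclosed values, limit read from the data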
Target sequence (Q99873 whole entry, looked up): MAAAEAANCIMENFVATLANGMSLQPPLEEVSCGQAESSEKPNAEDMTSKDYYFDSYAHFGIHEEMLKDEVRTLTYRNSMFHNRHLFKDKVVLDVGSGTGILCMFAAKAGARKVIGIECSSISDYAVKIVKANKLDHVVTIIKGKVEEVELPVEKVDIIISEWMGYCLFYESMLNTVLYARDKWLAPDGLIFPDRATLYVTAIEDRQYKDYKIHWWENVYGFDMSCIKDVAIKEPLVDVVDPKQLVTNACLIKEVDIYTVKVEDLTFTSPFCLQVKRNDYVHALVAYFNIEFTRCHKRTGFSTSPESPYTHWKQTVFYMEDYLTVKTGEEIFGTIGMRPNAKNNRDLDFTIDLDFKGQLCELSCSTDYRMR
rCAG binder: molecules binding r(CAG) RNA repeats; 1.3% of 370,000 active; AID 651821; r(CAG) RNA repeat, TO-PRO-1 dye displacement fluorescence; inhibition, % at 3 µM;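 active = inhibition above the plate cutoff, the mean of all test compounds on that plate plus 3 SD, cut at about 35% in these data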;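 also: higher means more dye released from RNA so lower well fluorescence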
TCR CD3 inh: blocks the human TCR-CD3 interaction | TAMRA-labeled TCR probe fluorescence, biochemical | inhibition, % at 9.4 µM | 0.37% of 360,000 active;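 also: recombinant mutant TCR 2C K166C tagged with TAMRA read by polarization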
SIAE inh: inhibitors of human sialic acid acetylesterase SIAE | SIAE FP-Rh probe binding, fluorescence polarization | inhibition, % at 9.66 µM | 0.69% of 370,000 active;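 active = inhibition above a cutoff: mean of compounds within the control limits plus 3 SD of those, cut at about 17% in these data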
mABHD4 FP: inhibits mouse alpha/beta hydrolase domain 4. Q8VD66. purified mABHD4, FP-Rh probe fluorescence polarization. inhibition, % at 8.92 µM. 0.54% of 370,000 active;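 active = inhibition exceeding the mean over every tested compound plus 3 SD, cut at about 30% in these data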
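Assay system: mABHD4 protein; medium: HEPES pH 7.0, NaCl, Pluronic buffer; dosing: 8.92 µM, single dose; schedule: 45 min + 60 min at 25 °C; signal: FP readout, ex 525 nm / em 598 nm; read-out: normalized percent inhibition of probe labeling; repeats: single replicate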
BSA TAMRA ctr: counter-screen for TCR-CD3 interaction inhibitors: BSA probe. shares compounds with TCR CD3 inh. TAMRA-labeled BSA probe fluorescence counterscreen. inhibition, % at 9.4 µM. 10% of 1,200 active; in the data active = inhibition above about 23%
TCR-CD3 inh conf: confirmation of human TCR-CD3 interaction inhibitors; shares compounds with TCR CD3 inh; TAMRA-labeled TCR probe fluorescence binding assay; inhibition, % at 9.4 µM; 48% of 1,200 active
rCAG bind conf: r(CAG) RNA repeat binding, confirmation | 70% of 4,300 active | TO-PRO-1 dye displacement fluorescence | inhibition, % at 3 µM | shares compounds with rCAG binder | AID 652065;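 active = inhibition above a per-plate cutoff, the mean inhibition of sample wells plus 3 SD, cut at about 35% in these data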;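 also: loss of TO-PRO-1 fluorescence as compound displaces dye from 1x1 AA loop RNA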
DNA CAG counter: counter-screen for rCAG RNA binders: DNA CAG dye complex inhibitors; shares compounds with rCAG binder; d(CAG) DNA oligo TO-PRO-1 dye displacement, fluorescence; inhibition, % at 3 µM; 94% of 4,300 active;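 active = inhibition above its plate's cutoff, the mean test-well inhibition plus 3 SD, cut at about 4.8% in these data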;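 also: hits displace the dye from DNA and so lower well fluorescence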
PRMT1 confirm: PRMT1 (human) inhibition, FP confirmation | inhibition, % at 2.79 µM | 42% of 3,300 active | recombinant His-PRMT1, activity-based probe fluorescence polarization | shares compounds with PRMT1 inh;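 active = mean inhibition across replicates above the hit cutoff derived for the earlier primary screen, cut at about 22% in these data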
A number is an active result; . = inactive; / = no result given. Rows were chosen to be rich in hits. Some 3.3% of all compounds tested hit in one or more screens of this group. Rule as the data show it, unless noted: active = inhibition above about 19%; inactive = the rest.

SMILES	PRMT1 inh	rCAG binder	TCR CD3 inh	SIAE inh	mABHD4 FP	BSA TAMRA ctr	TCR-CD3 inh conf	rCAG bind conf	DNA CAG counter	others
CCOc1ccc(NC(=O)c2sc3nc(N4CCOCC4)c4c(c3c2N)CC(C)(C)OC4)cc1	.	.	.	.	.	/	/	/	/
Cc1cc(C)c(S(=O)(=O)NCC(c2ccco2)N2CCc3ccccc3C2)c(C)c1 (stereo unspecified)	.	.	.	.	.	/	/	/	/
O=C(N/N=C/c1sc(=O)[nH]c1-[n+]1ccc2ccccc2c1)c1ccccc1[O-]	95	.	33	.	.	.	24	/	/	PRMT1 confirm=.
Oc1cc(O)cc(C=Cc2ccc(O)c(O)c2)c1	.	38	21	.	.	.	.	.	15
COc1ccc(N(C)S(=O)(=O)c2ccc(Cl)c(C(=O)NNC(=O)c3ccccc3O)c2)cc1	.	40	26	.	.	.	.	.	10
C=Cc1c(C)c2cc3[nH]c(cc4nc(cc5nc(cc1[nH]2)C(C)=C5CCC(=O)O)C(CCC(=O)O)=C4C)c(C)c3C=C	27	90	37	75	70	.	19	87	57
N#Cc1cc(N2CCCCC2)c([N+](=O)[O-])cc1C#N	.	.	.	.	.	/	/	/	/
Cc1cnn(-c2ccccc2)c1NC(=O)COCc1ccccc1	.	.	/	.	.	/	/	/	/
C=C(C)C(O)Cc1c(OC)ccc(C(=O)/C=C/c2ccc(O)cc2)c1O (stereo unspecified)	.	.	.	.	.	/	/	/	/
COC(=O)[C@]12C[C@H](CC(=O)N3CCCCC3)C(=O)N(Cc3cccc4ccccc34)C1=C[C@H](C(C)(C)C)O[C@@H]2C	.	.	/	.	.	/	/	/	/
Cc1ccc(C(C)C)c(OCc2ccc(C(=O)N/N=C/c3ccc(O)cc3O)cc2)c1	.	38	26	.	.	.	22	.	15
Cc1cc2cc(CNC(=O)c3ccc(Br)o3)ccc2n1C	36	.	22	.	.	.	.	/	/	PRMT1 confirm=.
O=C(Nc1ccc(S(=O)(=O)Nc2cnc3ccccc3n2)cc1)c1ccc(F)cc1	.	.	.	.	.	/	/	/	/
Cc1c(C(=O)NNC(=O)c2ccccc2O)oc2ccc(Br)cc12	.	40	39	.	.	.	24	39	21
Cc1ccc(NC(=S)NNC(=O)CSc2nnc(-c3ccc(C)cc3)n2C2CCCCC2)cc1	.	.	/	.	.	/	/	/	/
COC(=O)C1=C(CSc2nc3c(cc2C#N)CN(C)CC3)OC(N)=C(C#N)C1c1ccc(F)cc1 (stereo unspecified)	.	50	20	.	.	.	.	.	16
O=c1ccc2cc3c([nH]c4ccc(Br)cc43)oc-2c1O	91	100	38	64	60	.	.	92	68
COc1cc(-c2nnc(SCc3cc(=O)oc4cc(O)c(O)cc34)o2)cc(OC)c1OC	.	59	28	.	33	.	40	64	30
Cc1cccc(-c2cccc3c4c([nH]c23)[C@@H]2C[C@H](N(C)C(=O)c3cccc(Cl)c3)[C@H]([C@H](C)O)CN2CC4)c1	.	.	/	.	.	/	/	/	/
CN1C2=NC(c3ccc4ccccc4c3)CC(=O)N2/C(=C\c2ccccc2)C1c1ccccc1C(F)(F)F (stereo unspecified)	.	/	/	.	.	/	/	/	/
O=[N+]([O-])c1ccc2nc(COCc3nc4ccccc4[nH]3)[nH]c2c1	.	/	/	.	.	/	/	/	/
Cc1cc(/C=N/n2c(COc3ccccc3)nc3ccccc3c2=O)c(O)c([N+](=O)[O-])c1	.	66	39	24	.	35	56	63	27
Cc1c(N=C2C=C(Br)C(=O)C(Br)=C2)c(=O)n(-c2ccccc2)n1C	61	.	46	.	69	.	.	/	/	PRMT1 confirm=49
O=c1c(-c2c(O)cc(O)c3c(=O)cc(-c4ccc(O)cc4)oc23)c(-c2ccc(O)cc2)oc2cc(O)cc(O)c12	.	49	31	.	.	.	23	36	16
CCOc1cccc(/C=N/NC(=S)Nc2ccccc2[N+](=O)[O-])c1O	.	35	31	.	.	.	.	35	15
